As a reminder, the MIC is the lowest concentration that inhibits growth of the organism.

Each structure is given as a SMILES string. ≈ marks a conversion by molar mass, not a printed value.

We go through five compounds from ChEMBL document CHEMBL1142180, “First characterization of fluoroquinolone resistance in Streptococcus suis” (2007).

Assay type in all cases: functional
Assay [1] relates to Streptococcus suis. Description: Antibacterial activity against Streptococcus suis BB1008 isolate after 24 hrs. The method in brief:
(§1)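 Broth microdilution MIC assay against S. suis collection strain or Spanish/South American swine clinical isolates, incubated at 37°C for 24 h; MIC reported in μg/ml.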

Assay [2] concerns Streptococcus suis. Kind of assay: Antibacterial activity against Streptococcus suis BB1011 isolate after 24 hrs.
For assay [3], the system named is Streptococcus suis. Kind of assay: Antibacterial activity against Streptococcus suis BB1015 isolate in presence of 10 ug/ml reserpine after 24 hrs. The method in brief: (§2)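 Clinical swine S. suis isolates; MIC by microdilution, 37°C for 24 h, ciprofloxacin tested with reserpine added; MIC reported in μg/ml.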
For assay [4], the system named is Streptococcus suis. Kind of assay: Antibacterial activity against Streptococcus suis BB1009 isolate after 24 hrs. Summed up:
as §1

Assay [5] relates to Streptococcus suis. Description: Antibacterial activity against Streptococcus suis BB1010 isolate in presence of 10 ug/ml reserpine after 24 hrs. The method in brief: as §2
The test system of assay [6] is Streptococcus suis. Kind of assay: Antibacterial activity against Streptococcus suis BB1015 isolate after 24 hrs. The method in brief:
as §1

In assay [7] the test system is Streptococcus suis. Kind of assay: Antibacterial activity against Streptococcus suis BB1006 isolate in presence of 10 ug/ml reserpine after 24 hrs. The method in brief: as §1
The subject of assay [8] is Streptococcus suis. Description: Antibacterial activity against Streptococcus suis BB1006 isolate after 24 hrs. Summed up:
as §1

Assay [9] deals with Streptococcus suis. Kind of assay: Antibacterial activity against Streptococcus suis BB1014 isolate in presence of 10 ug/ml reserpine after 24 hrs. The method in brief: as §2
Assay [10] deals with Streptococcus suis. Description: Antibacterial activity against Streptococcus suis BB1016 isolate after 24 hrs. The method in brief:
as §1

Assay [11] has as its system Streptococcus suis. Description: Antibacterial activity against Streptococcus suis BB1014 isolate after 24 hrs. The method in brief: as §1
Assay [12] deals with Streptococcus suis. Description: Antibacterial activity against Streptococcus suis BB1012 isolate in presence of 10 ug/ml reserpine after 24 hrs. The method in brief:
as §2

Assay [13] concerns Streptococcus suis. Description: Antibacterial activity against Streptococcus suis BB1001 isolate in presence of 10 ug/ml reserpine after 24 hrs. Summed up:
as §1

For assay [14], the system named is Streptococcus suis. Description: Antibacterial activity against Streptococcus suis BB1004 isolate in presence of 10 ug/ml reserpine after 24 hrs. The method in brief:
as §1

Assay [15] deals with Streptococcus suis. Kind of assay: Antibacterial activity against Streptococcus suis BB1010 isolate after 24 hrs. Summed up:
as §1

In assay [16] the test system is Streptococcus suis. Kind of assay: Antibacterial activity against Streptococcus suis BB1011 isolate in presence of 10 ug/ml reserpine after 24 hrs. Summed up:
as §2

Assay [17] has as its system Streptococcus suis. Description: Antibacterial activity against Streptococcus suis BB1003 isolate in presence of 10 ug/ml reserpine after 24 hrs. Summed up: as §1
In assay [18] the test system is Streptococcus suis. Kind of assay: Antibacterial activity against Streptococcus suis BB1009 isolate in presence of 10 ug/ml reserpine after 24 hrs. The method in brief:
as §2

Assay [19] relates to Streptococcus suis. Description: Antibacterial activity against Streptococcus suis BB1003 isolate after 24 hrs. Summed up: as §1
The test system of assay [20] is Streptococcus suis. Kind of assay: Antibacterial activity against Streptococcus suis ATCC 43765 in presence of 10 ug/ml reserpine after 24 hrs. The settings on record: ATCC 43765, 24 h. Summed up:
as §1

In assay [21] the test system is Streptococcus suis. Description: Antibacterial activity against Streptococcus suis BB1007 isolate in presence of 10 ug/ml reserpine after 24 hrs. The method in brief:
as §1

Assay [22] deals with Streptococcus suis. Description: Antibacterial activity against Streptococcus suis BB1013 isolate after 24 hrs. The method in brief:
as §1

Assay [23] relates to Streptococcus suis. Kind of assay: Antibacterial activity against Streptococcus suis BB1017 isolate in presence of 10 ug/ml reserpine after 24 hrs. The method in brief:
as §2

Assay [24] has as its system Streptococcus suis. Description: Antibacterial activity against Streptococcus suis BB1005 isolate in presence of 10 ug/ml reserpine after 24 hrs. Summed up: as §1
In assay [25] the test system is Streptococcus suis. Kind of assay: Antibacterial activity against Streptococcus suis ATCC 43765 after 24 hrs. The settings on record: ATCC 43765, 24 h. The method in brief: as §1
Assay [26] concerns Streptococcus suis. Kind of assay: Antibacterial activity against Streptococcus suis BB1001 isolate after 24 hrs. The method in brief: as §1
The test system of assay [27] is Streptococcus suis. Description: Antibacterial activity against Streptococcus suis BB1012 isolate after 24 hrs. The method in brief: as §1
Assay [28] has as its system Streptococcus suis. Description: Antibacterial activity against Streptococcus suis BB1017 isolate after 24 hrs. Summed up:
as §1

Assay [29] has as its system Streptococcus suis. Description: Antibacterial activity against Streptococcus suis BB1008 isolate in presence of 10 ug/ml reserpine after 24 hrs. Summed up: as §1
The subject of assay [30] is Streptococcus suis. Kind of assay: Antibacterial activity against Streptococcus suis BB1002 isolate in presence of 10 ug/ml reserpine after 24 hrs. The method in brief: as §1
The test system of assay [31] is Streptococcus suis. Kind of assay: Antibacterial activity against Streptococcus suis BB1002 isolate after 24 hrs. Summed up:
as §1

For assay [32], the system named is Streptococcus suis. Description: Antibacterial activity against Streptococcus suis BB1005 isolate after 24 hrs. Summed up: as §1
For assay [33], the system named is Streptococcus suis. Kind of assay: Antibacterial activity against Streptococcus suis BB1013 isolate in presence of 10 ug/ml reserpine after 24 hrs. The method in brief: as §2
Assay [34] has as its system Streptococcus suis. Kind of assay: Antibacterial activity against Streptococcus suis BB1004 isolate after 24 hrs. The method in brief:
as §1

Assay [35] relates to Streptococcus suis. Description: Antibacterial activity against Streptococcus suis BB1016 isolate in presence of 10 ug/ml reserpine after 24 hrs. Summed up:
as §2

The test system of assay [36] is Streptococcus suis. Kind of assay: Antibacterial activity against Streptococcus suis BB1007 isolate after 24 hrs. The method in brief: as §1

For the compound `O=C(O)c1cn(C2CC2)c2cc(N3CCNCC3)c(F)cc2c1=O` [CIPROFLOXACIN], the MIC worked out at 64 µg/mL (≈ 193 µM) in the assay with Streptococcus suis [1]; 16 µg/mL (≈ 48.3 µM) in the assay on Streptococcus suis [2]; 16 µg/mL with Streptococcus suis [3]; 32 µg/mL (≈ 96.6 µM) with Streptococcus suis [4]; 16 µg/mL in the assay with Streptococcus suis [5]; 32 µg/mL (≈ 96.6 µM) against Streptococcus suis [6]. The MIC in the assay with Streptococcus suis [7] is 1 µg/mL; in the assay with Streptococcus suis [8] it was 2 µg/mL (≈ 6.04 µM); with Streptococcus suis [9] it was 16 µg/mL; in the assay on Streptococcus suis [10], 32 µg/mL (≈ 96.6 µM); against Streptococcus suis [11], 64 µg/mL (≈ 193 µM); in the assay with Streptococcus suis [12], 16 µg/mL. Further, the MIC turned out to be 0.5 µg/mL in the assay with Streptococcus suis [13]; 0.5 µg/mL with Streptococcus suis [14]; 32 µg/mL (≈ 96.6 µM) against Streptococcus suis [15]; 16 µg/mL in the assay with Streptococcus suis [16]; 0.5 µg/mL in the assay with Streptococcus suis [17]; 16 µg/mL in the assay with Streptococcus suis [18]. Moreover, the minimum inhibitory concentration (MIC) in the assay with Streptococcus suis [19] stood at 0.5 µg/mL (≈ 1.51 µM); in the assay with Streptococcus suis [20] it was 0.5 µg/mL; with Streptococcus suis [21], 4 µg/mL; with Streptococcus suis [22] it was 64 µg/mL (≈ 193 µM); in the assay with Streptococcus suis [23], 16 µg/mL; in the assay on Streptococcus suis [24], 0.5 µg/mL. Besides, the MIC against Streptococcus suis [25] was determined as 0.5 µg/mL (≈ 1.51 µM); against Streptococcus suis [26], 0.5 µg/mL (≈ 1.51 µM); with Streptococcus suis [27] it was 32 µg/mL (≈ 96.6 µM); in the assay with Streptococcus suis [28] it was 64 µg/mL (≈ 193 µM); with Streptococcus suis [29] it was 32 µg/mL; with Streptococcus suis [30] it was 0.5 µg/mL. Further, the MIC turned out to be 0.5 µg/mL (≈ 1.51 µM) in the assay on Streptococcus suis [31]; 0.5 µg/mL (≈ 1.51 µM) in the assay on Streptococcus suis [32]; 16 µg/mL with Streptococcus suis [33]; 0.5 µg/mL (≈ 1.51 µM) in the assay with Streptococcus suis [34]; 16 µg/mL in the assay on Streptococcus suis [35].
Regarding `CCn1cc(C(=O)O)c(=O)c2ccc(C)nc21` [NALIDIXIC ACID], the MIC with Streptococcus suis [1], in the assay on Streptococcus suis [2], with Streptococcus suis [4], against Streptococcus suis [6], in the assay with Streptococcus suis [8] and against Streptococcus suis [10] was more than 64 µg/mL in each case. The MIC in the assay on Streptococcus suis [36], against Streptococcus suis [11], in the assay on Streptococcus suis [15], in the assay with Streptococcus suis [19], with Streptococcus suis [22] and with Streptococcus suis [25] was more than 64 µg/mL in each case. Moreover, the MIC against Streptococcus suis [26], in the assay with Streptococcus suis [27], against Streptococcus suis [28], in the assay on Streptococcus suis [31], in the assay with Streptococcus suis [32] and in the assay on Streptococcus suis [34] was more than 64 µg/mL throughout.
As to `C[C@H]1COc2c(N3CCN(C)CC3)c(F)cc3c(=O)c(C(=O)O)cn1c23.C[C@H]1COc2c(N3CCN(C)CC3)c(F)cc3c(=O)c(C(=O)O)cn1c23.O` [LEVOFLOXACIN], the MIC against Streptococcus suis [1] turned out to be 16 µg/mL; with Streptococcus suis [2], 16 µg/mL; in the assay on Streptococcus suis [4], 16 µg/mL; in the assay on Streptococcus suis [6], 16 µg/mL; in the assay on Streptococcus suis [8] it was 1 µg/mL; against Streptococcus suis [10], 32 µg/mL. Besides, the minimal inhibitory concentration (MIC) is 2 µg/mL in the assay on Streptococcus suis [36]; 32 µg/mL in the assay on Streptococcus suis [11]; 32 µg/mL against Streptococcus suis [15]; 0.5 µg/mL in the assay with Streptococcus suis [19]; 16 µg/mL against Streptococcus suis [22]; 1 µg/mL in the assay on Streptococcus suis [25]. The MIC against Streptococcus suis [26] was determined as 1 µg/mL; against Streptococcus suis [27], 16 µg/mL; in the assay on Streptococcus suis [28] it was 64 µg/mL; with Streptococcus suis [31] it was 1 µg/mL; against Streptococcus suis [32], 0.5 µg/mL; with Streptococcus suis [34], 1 µg/mL.
As for `CCN1CCN(c2cc3c(cc2F)c(=O)c(C(=O)O)cn3C2CC2)CC1` [ENROFLOXACIN], the MIC in the assay on Streptococcus suis [1] came to 32 µg/mL (≈ 89 µM); in the assay on Streptococcus suis [2] it was 16 µg/mL (≈ 44.5 µM); against Streptococcus suis [4], 16 µg/mL (≈ 44.5 µM); against Streptococcus suis [6] it was 16 µg/mL (≈ 44.5 µM); against Streptococcus suis [8], 1 µg/mL (≈ 2.78 µM); against Streptococcus suis [10], 8 µg/mL (≈ 22.3 µM). For the same compound, the MIC against Streptococcus suis [36] worked out at 4 µg/mL (≈ 11.1 µM); against Streptococcus suis [11], 16 µg/mL (≈ 44.5 µM); against Streptococcus suis [15] it was 32 µg/mL (≈ 89 µM); with Streptococcus suis [19] it was 0.5 µg/mL (≈ 1.39 µM); in the assay on Streptococcus suis [22] it was 8 µg/mL (≈ 22.3 µM); against Streptococcus suis [25], 0.5 µg/mL (≈ 1.39 µM). Also, the MIC in the assay on Streptococcus suis [26] came to 0.5 µg/mL (≈ 1.39 µM); against Streptococcus suis [27], 8 µg/mL (≈ 22.3 µM); in the assay on Streptococcus suis [28] it was 16 µg/mL (≈ 44.5 µM); against Streptococcus suis [31] it was 0.5 µg/mL (≈ 1.39 µM); in the assay with Streptococcus suis [32], 0.25 µg/mL (≈ 0.696 µM); in the assay with Streptococcus suis [34], 0.5 µg/mL (≈ 1.39 µM).
For `CCn1cc(C(=O)O)c(=O)c2cc(F)c(N3CCNCC3)cc21` [NORFLOXACIN], the MIC in the assay with Streptococcus suis [1] was more than 64 µg/mL; in the assay on Streptococcus suis [2], 32 µg/mL (≈ 100 µM); with Streptococcus suis [4], 32 µg/mL (≈ 100 µM); against Streptococcus suis [6] it was more than 64 µg/mL; against Streptococcus suis [8], 32 µg/mL (≈ 100 µM); in the assay on Streptococcus suis [10], more than 64 µg/mL. Also, the minimum inhibitory concentration (MIC) against Streptococcus suis [36] is 16 µg/mL (≈ 50.1 µM); against Streptococcus suis [11], more than 64 µg/mL; against Streptococcus suis [15], more than 64 µg/mL; against Streptococcus suis [19] it was 4 µg/mL (≈ 12.5 µM); against Streptococcus suis [22] it was more than 64 µg/mL; against Streptococcus suis [25], 4 µg/mL (≈ 12.5 µM). Moreover, the MIC against Streptococcus suis [26] is 2 µg/mL (≈ 6.26 µM); in the assay on Streptococcus suis [27], more than 64 µg/mL; against Streptococcus suis [28], more than 64 µg/mL; against Streptococcus suis [31], 2 µg/mL (≈ 6.26 µM); with Streptococcus suis [32], 4 µg/mL (≈ 12.5 µM); in the assay with Streptococcus suis [34], 2 µg/mL (≈ 6.26 µM).
